Screening results from PubChem BioAssay.
KDM4C inh = inhibitors of GASC-1 (KDM4C) histone demethylase, primary screen, biochemical, single concentration HTS. Lysine-specific demethylase 4C (Homo sapiens), Q9H3R0. GST-KDM4C 2-372, H3K9me3 peptide, LANCE TR-FRET. inhibition, % at 12.5 µM. hit rate 0.15% among 96,000. AID 720574, 2013;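 active = mean replicate inhibition above about 25%, with at least 55% of replicates also reaching it, limit read from the data, passing the limit was not always enough; inconclusive = only one of those two conditions met; inactive = neither condition met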
Target sequence (Q9H3R0 2-372 limits assumed): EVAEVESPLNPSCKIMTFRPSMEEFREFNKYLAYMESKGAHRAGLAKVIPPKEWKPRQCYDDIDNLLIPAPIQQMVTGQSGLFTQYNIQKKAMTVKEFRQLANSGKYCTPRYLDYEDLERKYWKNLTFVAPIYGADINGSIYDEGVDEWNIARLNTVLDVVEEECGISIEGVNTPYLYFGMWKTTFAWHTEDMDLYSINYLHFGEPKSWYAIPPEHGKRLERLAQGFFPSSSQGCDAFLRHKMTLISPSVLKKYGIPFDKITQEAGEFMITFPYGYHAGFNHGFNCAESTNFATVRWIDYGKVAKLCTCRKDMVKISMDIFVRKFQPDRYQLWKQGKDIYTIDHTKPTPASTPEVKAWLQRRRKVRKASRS
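Material: GST-tagged GASC-1 (JMJD2C) catalytic fragment, aa 2-372 / Quantity: enzyme final amount 10 nM / Medium: HEPES buffer, pH 7.5, plus ascorbate / Doses: one test concentration per compound / Incubation: 30 min reaction, 60 min detection, RT / Measured by: LANCE TR-FRET / Read-out: inhibition from TR-FRET ratio decrease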
Pf Dd2 inh = P. falciparum Dd2 growth inhibitors, primary screen, SYBR Green fluorescence, single dose replicates; activity change, % at 10 µM; hit rate 2.3% among 94,000; 72 h; active compounds read low; in the data active = activity change below about -80%; inconclusive = no clear call, values can overlap the other calls
T cruzi growth-1 = T. cruzi intracellular proliferation inhibitors, primary screen, cell-based, beta-gal Tulahuen parasites, NIH3T3 host, luminescence; T. cruzi beta-gal in NIH3T3, GalScreen luminescence, 90 h; inhibition, % at 8.34 µM; hit rate 5.9% among 77,000;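 active = mean inhibition above about 93%, with at least 55% of replicates each passing it, limit read from the data, passing the limit was not always enough; inconclusive = only one of those two conditions holds; inactive = neither condition holds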
IDH1 mut inh = inhibitors of IDH1 R132H reductase, primary screen, biochemical, plate reader, single point; diaphorase/resazurin fluorescence, 60 min; inhibition, % at 10 µM; AID 624101, 2012; hit rate 0.18% among 70,000; in the data active = inhibition above about 34%; inconclusive = no clear call, values can overlap the other calls; inactive = below about 11%
T cruzi growth-2 = T. cruzi intracellular proliferation inhibitors, confirmation, cell-based, NIH3T3 host, beta-gal parasite, luminescence, cherry-pick | shares compounds with T cruzi growth-1 | T. cruzi beta-gal in NIH3T3, GalScreen luminescence, 90 h | inhibition, % at 8.35 µM | hit rate 72% among 5,600;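 active = mean replicate inhibition above about 95% and at least 55% of replicates individually reaching it, limit read from the data; inconclusive = only one of the two criteria is met; inactive = neither criterion is met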
T cruzi growth-3 = inhibitors of intracellular T. cruzi replication, confirmation, NIH3T3 host cells, beta-gal parasites, cherry-pick, set 2. shares compounds with T cruzi growth-1. T. cruzi beta-gal in NIH3T3, GalScreen luminescence, 90 h. inhibition, % at 2.09 µM. hit rate 21% among 5,600. AID 651740, 2012;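 active = mean inhibition above about 95%, with at least 55% of replicates also reaching it, limit read from the data; inconclusive = meets just one of the two conditions; inactive = meets neither condition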
3T3 cytotox = cytotoxicity in mouse NIH/3T3 fibroblasts, confirmation, cytotoxicity control for T. cruzi proliferation inhibitor project, cell-based, cherry-pick, single point. cytotoxicity (signal decrease), % at 8.35 µM. AID 651742, 2012. hit rate 14% among 5,600. shares compounds with T cruzi growth-1. NIH/3T3 viability, CellTiter-Glo ATP luminescence, 90 h;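 active = mean signal decrease across replicates above about 35% based on untreated-well scatter, with enough replicates individually passing, limit read from the data; inconclusive = no rule stated though some were filed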
NIH3T3 tox 2 = NIH/3T3 fibroblast cytotoxicity, confirmation, cytotoxicity control, cell-based, cherry-pick, single point, set 2; inhibition, % at 24.9 µM; shares compounds with T cruzi growth-1; hit rate 56% among 5,600; NIH/3T3 viability, CellTiter-Glo ATP luminescence, 90 h;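 active = mean loss of cell viability signal at or above a set limit, and enough replicates individually reaching it; inconclusive = meets only the mean limit or only the replicate share; inactive = meets neither condition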
A number is an active result. Most compounds without a hit are left out; they make up all but 5.9% or so of the library.

How did O=C(NC1CCCC1)N1CCCCN2[C@H](CO)[C@H](c3ccc(-c4cncnc4)cc3)[C@@H]2C1 do in these assays?
KDM4C inh: inactive; Pf Dd2 inh: inactive; T cruzi growth-1: 102; T cruzi growth-2: inactive; T cruzi growth-3: inactive; 3T3 cytotox: inactive; NIH3T3 tox 2: inactive

How did C[C@H]1CN([C@@H](C)CO)S(=O)(=O)c2ccc(C#CC3CC3)cc2O[C@@H]1CN(C)C(=O)Cc1ccncc1 do in these assays?
KDM4C inh: inactive; Pf Dd2 inh: inactive; T cruzi growth-1: 96; T cruzi growth-2: 104; T cruzi growth-3: inactive; 3T3 cytotox: inactive; NIH3T3 tox 2: inactive

How did CN1c2ccc(-c3ccccc3F)cc2[C@@H]2[C@@H](CCN2C(=O)c2ccccn2)[C@H]1CO do in these assays?
KDM4C inh: inactive; Pf Dd2 inh: inactive; T cruzi growth-1: 116; T cruzi growth-2: 106; T cruzi growth-3: inactive; 3T3 cytotox: inactive; NIH3T3 tox 2: inactive

How did C[C@@H]1CN([C@H](C)CO)C(=O)Cc2cc(NC(=O)CCCCCC(=O)Nc3ccccc3N)ccc2O[C@H]1CN(C)Cc1ccc2c(c1)OCO2 do in these assays?
KDM4C inh: inactive; Pf Dd2 inh: inactive; T cruzi growth-1: inactive; IDH1 mut inh: inactive

Results for Cn1c(SCC(=O)Nc2ccc(C(=O)O)cc2)nnc1-c1ccc(Br)cc1 ?
IDH1 mut inh: inactive

What do the screens show for `Cc1nc(SCC(=O)Nc2ccccc2)n[nH]1`?
IDH1 mut inh: inactive

What do the screens show for `C[C@H](CO)N1C[C@H](C)[C@@H](CN(C)C(=O)Nc2ccc(C(F)(F)F)cc2)OCCCC[C@H](C)Oc2ccc(NC(=O)CCC(F)(F)F)cc2C1=O`?
KDM4C inh: inactive; Pf Dd2 inh: inactive; T cruzi growth-1: 100.9; T cruzi growth-2: 107.8; T cruzi growth-3: inactive; 3T3 cytotox: inactive; NIH3T3 tox 2: inactive

Results for C[C@H](CO)N1C[C@H](C)[C@@H](CN(C)C(=O)Nc2ccc(F)cc2)Oc2cc(/C=C/c3ccccc3)ccc2S1(=O)=O ?
KDM4C inh: inactive; Pf Dd2 inh: inactive; T cruzi growth-1: 124.2; IDH1 mut inh: inactive; T cruzi growth-2: 108.9; T cruzi growth-3: 97.9; 3T3 cytotox: inactive; NIH3T3 tox 2: inconclusive

What do the screens show for `C[C@H]1CN([C@@H](C)CO)S(=O)(=O)c2ccc(C#CCN(C)C)cc2O[C@H]1CN(C)CC1CC1`?
KDM4C inh: inactive; Pf Dd2 inh: inactive; T cruzi growth-1: 110.5; IDH1 mut inh: inactive; T cruzi growth-2: inconclusive; T cruzi growth-3: inactive; 3T3 cytotox: inactive; NIH3T3 tox 2: inactive

What do the screens show for `C[C@@H]1CN([C@@H](C)CO)C(=O)c2cc(C#Cc3ccccc3F)cnc2O[C@@H]1CN(C)S(=O)(=O)c1ccccc1F`?
KDM4C inh: inactive; Pf Dd2 inh: inactive; T cruzi growth-1: 98; IDH1 mut inh: inactive; T cruzi growth-2: 95; T cruzi growth-3: inactive; 3T3 cytotox: 56; NIH3T3 tox 2: 61

Results for CCc1ccc(-c2nc3cc(NC(=O)COc4ccc([N+](=O)[O-])cc4)ccc3o2)cc1 ?
IDH1 mut inh: inactive

Results for C[C@H]1CN([C@@H](C)CO)C(=O)c2cc(/C=C/c3ccccc3)cnc2O[C@@H]1CN(C)Cc1ccccc1F ?
KDM4C inh: inactive; Pf Dd2 inh: inactive; T cruzi growth-1: 112; IDH1 mut inh: inactive; T cruzi growth-2: 111; T cruzi growth-3: inactive; 3T3 cytotox: inactive; NIH3T3 tox 2: 105

Results for C[C@H](CO)N1C[C@H](C)[C@@H](CN(C)Cc2ccc(Oc3ccccc3)cc2)Oc2c(NC(=O)Nc3ccc(F)cc3)cccc2C1=O ?
KDM4C inh: inactive; Pf Dd2 inh: inactive; T cruzi growth-1: 126; IDH1 mut inh: inactive; T cruzi growth-2: inactive; T cruzi growth-3: inactive; 3T3 cytotox: inactive; NIH3T3 tox 2: inactive

Results for Cc1c(C(=O)Nc2nnc(SC/C=C/c3ccccc3)s2)oc2ccccc12 ?
IDH1 mut inh: inactive

How did N#C[C@H]1[C@@H](c2ccc(C#CC3CCCC3)cc2)[C@H](CO)N1S(=O)(=O)c1ccccc1 do in these assays?
KDM4C inh: inactive; Pf Dd2 inh: inactive; T cruzi growth-1: inactive

What do the screens show for `COc1ccccc1NC(=O)C1=C(C)NC2=C(C(=O)CC(c3ccc(OC)c(OC)c3)C2)C1c1ccc(C)o1` (stereo not drawn)?
IDH1 mut inh: inactive

How did Cc1ccc(S(=O)(=O)N(C)C[C@@H]2OCCCC[C@H](C)Oc3ccc(NS(=O)(=O)c4ccccc4)cc3C(=O)N([C@H](C)CO)C[C@@H]2C)cc1 do in these assays?
KDM4C inh: inactive; Pf Dd2 inh: inactive; T cruzi growth-1: inconclusive

What do the screens show for `Cc1cc(C)c(NC(=O)CSc2nncc3ccccc23)c([N+](=O)[O-])c1`?
IDH1 mut inh: inactive

What do the screens show for `Cc1ccc(-c2ccc([C@H]3[C@@H](CO)N4CCCCN(C(=O)c5ccc(F)cc5)C[C@H]34)cc2)cc1`?
KDM4C inh: inactive; Pf Dd2 inh: inactive; T cruzi growth-1: 103.3; T cruzi growth-2: 105.8; T cruzi growth-3: 100.9; 3T3 cytotox: 46.0; NIH3T3 tox 2: 103.5

Results for COc1ccccc1C#Cc1ccc([C@H]2[C@@H](CO)N3CCCCN(C(=O)C4CCC4)C[C@@H]23)cc1 ?
KDM4C inh: inactive; Pf Dd2 inh: inactive; T cruzi growth-1: 105.6; T cruzi growth-2: 110.9; T cruzi growth-3: inconclusive; 3T3 cytotox: 50.0; NIH3T3 tox 2: 74.1

Results for CCc1cnc(N2[C@H](CO)[C@H](c3ccc(C#CC(C)C)cc3)[C@@H]2C#N)s1 ?
KDM4C inh: inactive; Pf Dd2 inh: inactive; T cruzi growth-1: inactive
